Data taken from ChEMBL document CHEMBL2413022, “3-Aryl-4-acyloxyethoxyfuran-2(5H)-ones as inhibitors of tyrosyl-tRNA synthetase: synthesis, molecular docking and antibacterial evaluation” (Bioorg Med Chem, 2013).
Values after ≈ are worked out from the molar mass of the structure shown.

Experiments:
Candida albicans = assay: Antifungal activity against Candida albicans ATCC 10231 by MTT assay; format: functional
Summary of the method: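 LB medium; inoculum about 10⁵ cfu/mL with serially diluted compound (medium-only blank), incubated at 28 °C. MTT in PBS (3 mg/mL) added, 4–5 h at room temperature. Dye extracted 8–10 h in 10% SDS with 5% isopropanol and HCl. OD read at 570 nm, control OD 1.0–2.0; MIC50 from absorbance.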

Pseudomonas aeruginosa = assay: Antibacterial activity against Pseudomonas aeruginosa ATCC 27853 by MTT assay; format: functional
Summary of the method: (§1)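 LB medium; inoculum about 10⁵ cfu/mL added to serially diluted compound (medium-only blank) and incubated at 37 °C. Then MTT in PBS (3 mg/mL) added, 4–5 h at room temperature. Medium removed, dye extracted 8–10 h in 10% SDS with 5% isopropanol and HCl. Read OD 570 nm, control OD kept at 1.0–2.0; MIC50 taken from absorbance.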

Staphylococcus aureus = assay: Antibacterial activity against Staphylococcus aureus ATCC 25923 by MTT assay; format: functional; summary of the method: as §1
[1] = Inhibition of Staphylococcus aureus tyrosyl-tRNA synthetase expressed in Escherichia coli using L-[ring-3,5-3H] tyrosine as substrate preincubated for 10 mins by liquid scintillation counting analysis
Summary of the method: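 Enzyme purified to about 98% (SDS–PAGE). Aminoacylation at 37 °C, final 100 mM Tris/Cl pH 7.9, 50 mM KCl. TyrRS (0.2 nM) preincubated with a range of inhibitor concentrations for 10 min at room temperature, then pre-warmed mixture added. Aliquots quenched in ice-cold 7% TCA at set intervals, filtered, counted by liquid scintillation.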

Escherichia coli = assay: Antibacterial activity against Escherichia coli ATCC 35218 by MTT assay; format: functional; summary of the method: as §1

Row | SMILES | MIC50 (Candida albicans) [µg/mL] | MIC50 (Pseudomonas aeruginosa) [µg/mL] | MIC50 (Staphylococcus aureus) [µg/mL] | IC50 [1] [µM] | MIC50 (Escherichia coli) [µg/mL]
1 | O=C(Cc1ccc(Br)cc1)OCCOC1=C(c2ccc(Cl)cc2)C(=O)OC1 | 13.1 (≈ 29 µM) | 20.6 (≈ 45.6 µM) | 13 (≈ 28.8 µM) | 16.7 | 14.3 (≈ 31.7 µM)
2 | Cc1ccc(C(=O)OCCOC2=C(c3ccccc3)C(=O)OC2)cc1 | 23.4 (≈ 69.2 µM) | 37.7 (≈ 111 µM) | 18.3 (≈ 54.1 µM) | 17.8 | > 100
3 | CC(=O)N1CCN(c2ccc(OCC3COC(Cn4ccnc4)(c4ccc(Cl)cc4Cl)O3)cc2)CC1 (centres undefined) [KETOCONAZOLE] | 3.8 (≈ 7.15 µM) |  |  |  | 
4 | O=C1OCC(OCCOC(=O)c2cccc(Cl)c2)=C1c1ccc(Cl)cc1 | 1.2 (≈ 3.05 µM) | 1.5 (≈ 3.81 µM) | 2 (≈ 5.09 µM) | 0.9 | 4.3 (≈ 10.9 µM)
5 | O=C(Cc1ccc(Br)cc1)OCCOC1=C(c2ccccc2)C(=O)OC1 | > 100 | 22 (≈ 52.7 µM) | 15.4 (≈ 36.9 µM) | 48.1 | 78.7 (≈ 189 µM)
6 | O=C1OCC(OCCOC(=O)c2ccc3cc(O)ccc3c2)=C1c1ccccc1 | > 100 | 15.8 (≈ 40.5 µM) | 16.1 (≈ 41.2 µM) | 16.8 | > 100
7 | O=C(Cc1ccc(Cl)cc1)OCCOC1=C(c2ccc(Cl)cc2)C(=O)OC1 | > 100 | 17.7 (≈ 43.5 µM) | 13.3 (≈ 32.7 µM) | 9.3 | 45.6 (≈ 112 µM)
8 | O=C1OCC(OCCOC(=O)c2cccc(C(F)(F)F)c2)=C1c1ccccc1 | > 100 | 2.4 (≈ 6.12 µM) | 17.5 (≈ 44.6 µM) | 4.3 | 23.3 (≈ 59.4 µM)
9 | Cc1ccccc1C(=O)OCCOC1=C(c2ccccc2)C(=O)OC1 | > 100 | 90.2 (≈ 267 µM) | > 100 | > 100 | 19.3 (≈ 57 µM)
10 | O=C1OCC(OCCOC(=O)c2ccc(F)cc2)=C1c1ccccc1 | 18.1 (≈ 52.9 µM) | 13.8 (≈ 40.3 µM) | 8.2 (≈ 24 µM) | 7.5 | > 100
11 | COc1ccccc1C(=O)OCCOC1=C(c2ccccc2)C(=O)OC1 | > 100 | 73.6 (≈ 208 µM) | > 100 | 64.7 | > 100
12 | O=C1OCC(OCCOC(=O)c2ccc(Cl)c(Cl)c2)=C1c1ccccc1 | 95.4 (≈ 243 µM) | 22.7 (≈ 57.7 µM) | 19.9 (≈ 50.6 µM) | 33.4 | 2.9 (≈ 7.37 µM)
13 | O=C1OCC(OCCOC(=O)c2ccccc2O)=C1c1ccccc1 | > 100 | 47.8 (≈ 140 µM) | 24.9 (≈ 73.2 µM) | 41.4 | 15.7 (≈ 46.1 µM)
14 | O=C1OCC(OCCOC(=O)c2ccc(O)cc2O)=C1c1ccccc1 | > 100 | 36.7 (≈ 103 µM) | 15.3 (≈ 42.9 µM) | 50.2 | > 100
15 | NC[C@H]1O[C@H](O[C@H]2[C@H](O)[C@@H](O[C@H]3O[C@H](CO)[C@@H](O)[C@H](N)[C@H]3O)[C@H](N)C[C@@H]2N)[C@H](O)[C@@H](O)[C@@H]1O [KANAMYCIN] |  |  | 1.5 (≈ 3.1 µM) |  | 3.5 (≈ 7.22 µM)
16 | CCCC(=O)OCCOC1=C(c2ccccc2)C(=O)OC1 | 88.7 (≈ 306 µM) | 98.1 (≈ 338 µM) | 41.3 (≈ 142 µM) | 84.6 | > 100
17 | O=C(Cc1cccc(Cl)c1)OCCOC1=C(c2ccc(Cl)cc2)C(=O)OC1 | 2.5 (≈ 6.14 µM) | 2.5 (≈ 6.14 µM) | 5.2 (≈ 12.8 µM) | 1.1 | 7.6 (≈ 18.7 µM)
18 | O=C1OCC(OCCOC(=O)c2ccc3ccccc3c2)=C1c1ccccc1 | > 100 | 18.1 (≈ 48.3 µM) | 21.9 (≈ 58.5 µM) | 17.7 | > 100
19 | Cc1cccc(C(=O)OCCOC2=C(c3ccccc3)C(=O)OC2)c1 | > 100 | 16.7 (≈ 49.4 µM) | 15.8 (≈ 46.7 µM) | 8.1 | > 100
20 | O=C1OCC(OCCOC(=O)c2ccccc2[N+](=O)[O-])=C1c1ccccc1 | > 100 | 35.5 (≈ 96.1 µM) | 24.3 (≈ 65.8 µM) | 18.2 | 17.5 (≈ 47.4 µM)
21 | O=C1OCC(OCCOC(=O)c2cccc([N+](=O)[O-])c2)=C1c1ccccc1 | > 100 | > 100 | > 100 | > 100 | 9.4 (≈ 25.5 µM)

Row | SMILES | MIC50 (Candida albicans) [µg/mL] | MIC50 (Pseudomonas aeruginosa) [µg/mL] | MIC50 (Staphylococcus aureus) [µg/mL] | IC50 [1] [µM] | MIC50 (Escherichia coli) [µg/mL]
22 | O=C1OCC(OCCOC(=O)c2ccc(O)c(O)c2)=C1c1ccccc1 | > 100 | > 100 | 19.9 (≈ 55.8 µM) | 75.3 | > 100
23 | O=C(Cc1ccc(O)cc1)OCCOC1=C(c2ccccc2)C(=O)OC1 | > 100 | 68.1 (≈ 192 µM) | 22.5 (≈ 63.5 µM) | > 100 | 53.6 (≈ 151 µM)
24 | O=C1OCC(OCCOC(=O)c2ccc([N+](=O)[O-])cc2)=C1c1ccccc1 | 2.7 (≈ 7.31 µM) | 11.4 (≈ 30.9 µM) | 24.5 (≈ 66.3 µM) | 5.2 | 5 (≈ 13.5 µM)
25 | O=C(Cc1cccc(Cl)c1)OCCOC1=C(c2ccccc2)C(=O)OC1 | > 100 | 83.1 (≈ 223 µM) | > 100 | > 100 | > 100
26 | O=C1OCC(OCCOC(=O)c2ccccc2Cl)=C1c1ccccc1 | > 100 | 52.7 (≈ 147 µM) | 72.9 (≈ 203 µM) | 56.8 | 17.9 (≈ 49.9 µM)
27 | O=C1OCC(OCCOC(=O)c2cc(O)cc(O)c2)=C1c1ccccc1 | > 100 | 14.4 (≈ 40.4 µM) | 2.2 (≈ 6.17 µM) | 6.7 | > 100
28 | O=C1OCC(OCCOC(=O)c2cc(Cl)ccc2Cl)=C1c1ccccc1 | > 100 | 2.9 (≈ 7.37 µM) | 24.8 (≈ 63.1 µM) | 5.2 | 13.9 (≈ 35.3 µM)
29 | O=C1OCC(OCCOC(=O)c2ccc(Cl)cc2)=C1c1ccccc1 | 78.4 (≈ 219 µM) | 14.5 (≈ 40.4 µM) | 17.2 (≈ 47.9 µM) | 8.8 | > 100
30 | O=C(Cc1ccc(F)cc1)OCCOC1=C(c2ccccc2)C(=O)OC1 | > 100 | > 100 | 16.5 (≈ 46.3 µM) | 93.6 | > 100
31 | O=C1OCC(OCCOC(=O)c2ccc(Cl)cc2Cl)=C1c1ccccc1 | 22.9 (≈ 58.2 µM) | 21.3 (≈ 54.2 µM) | 18.2 (≈ 46.3 µM) | 16.5 | 12.8 (≈ 32.6 µM)
32 | O=C1OCC(OCCOC(=O)c2ccccc2)=C1c1ccccc1 | > 100 | 13.4 (≈ 41.3 µM) | 17.8 (≈ 54.9 µM) | 12.8 | > 100
33 | O=C1OCC(OCCOC(=O)c2ccc(O)cc2)=C1c1ccccc1 | 23 (≈ 67.6 µM) | 21.3 (≈ 62.6 µM) | 23.3 (≈ 68.5 µM) | 11.2 | 19.5 (≈ 57.3 µM)
34 | CCCCCC(=O)OCCOC1=C(c2ccccc2)C(=O)OC1 | 21.4 (≈ 67.2 µM) | 60.8 (≈ 191 µM) | 43 (≈ 135 µM) | 47.8 | > 100
35 | O=C(Cc1ccc(F)cc1)OCCOC1=C(c2ccc(Cl)cc2)C(=O)OC1 | 15.6 (≈ 39.9 µM) | 13.2 (≈ 33.8 µM) | 14.9 (≈ 38.1 µM) | 5.7 | > 100
36 | O=C(Cc1cccc(Br)c1)OCCOC1=C(c2ccc(Cl)cc2)C(=O)OC1 | 4.2 (≈ 9.3 µM) | 4.6 (≈ 10.2 µM) | 13.6 (≈ 30.1 µM) | 3.5 | 16.6 (≈ 36.8 µM)
37 | O=C1OCC(OCCOC(=O)c2cccnc2)=C1c1ccccc1 | > 100 | 44.8 (≈ 138 µM) | 22.8 (≈ 70.1 µM) | 26 | 18.6 (≈ 57.2 µM)
38 | CCCCCCCC(=O)OCCOC1=C(c2ccccc2)C(=O)OC1 | > 100 | 56.8 (≈ 164 µM) | > 100 | 41 | 48.8 (≈ 141 µM)
39 | COc1ccc(CC(=O)OCCOC2=C(c3ccccc3)C(=O)OC2)cc1OC | 92.3 (≈ 232 µM) | > 100 | > 100 | 83.8 | > 100
40 | CCn1cc(C(=O)O)c(=O)c2cc(F)c(N3CCNCC3)cc21 [NORFLOXACIN] |  | 2.1 (≈ 6.58 µM) |  |  | 
41 | O=C(Cc1ccc(O)cc1)OCCOC1=C(c2ccc(Cl)cc2)C(=O)OC1 | > 100 | 15.5 (≈ 39.9 µM) | 27.4 (≈ 70.5 µM) | 7.9 | > 100
